# Reference: ChEMBL document CHEMBL3045435, “Synthesis and fungicidal activity of macrolactams and macrolactones with an oxime ether side chain” (J Agric Food Chem, 2007)
# System: Phomopsis asparagi
# Test: Fungicidal activity against Phomopsis asparagi assessed as growth inhibition
# Assay type: functional, organism-based
row,SMILES,EC50
1,CCCON=C1CCCCCCCCCCC(=O)NCCC1,12 µg/mL

# System: Fulvia fulva
# Test: Fungicidal activity against Passalora fulva Cooke (tomato leaf mold fungi) assessed as growth inhibition
# Assay type: functional, organism-based
row,SMILES,EC50
1,CCCON=C1CCCCCCCCCCC(=O)NCCC1,53.1 µg/mL

# System: Botrytis cinerea
# Test: Fungicidal activity against Botryotinia fuckeliana assessed as growth inhibition
# Assay type: functional, organism-based
row,SMILES,EC50
1,CCCON=C1CCCCCCCCCCC(=O)NCCC1,8.6 µg/mL

# System: Rhizoctonia solani
# Test: Fungicidal activity against Rhizoctonia solani assessed as growth inhibition
# Assay type: functional, organism-based
# Summary of the method: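 Mycelium growth rate test on Rhizoctonia solani Kühn. Inhibition rate was measured at 100, 50, 25, 12.5 and 6.25 µg/mL. EC50 was estimated by logistic analysis. A commercial fungicide reference was run under the same conditions.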
row,SMILES,EC50
1,CCCON=C1CCCCCCCCCCC(=O)NCCC1,4.6 µg/mL

# System: Rhizoctonia solani
# Test: Fungicidal activity against Rhizoctonia solani by mycelium growth rate test
# Assay type: functional, organism-based
row,SMILES,EC50
1,CCCO/N=C1\CCCCCCCCCCC(=O)NCCC1,3.62 µg/mL
2,CCCO/N=C1/CCCCCCCCCCC(=O)NCC1,22.1 µg/mL
3,O=C1CCCCCCCCCC/C(=N/OCc2ccc(Cl)cc2)CCCN1,68.4 µg/mL
4,O=C1CCCCCCCCCC/C(=N\OCc2ccc(Cl)cc2)CCCN1,164 µg/mL
5,O=C1CCCCCCCCCC/C(=N/OCc2c(F)cccc2Cl)CCCN1,2.34 µg/mL
6,O=C1CCCCCCCCCC/C(=N\OCc2c(F)cccc2Cl)CCCN1,6.21 µg/mL
7,CCCON=C1CCCCCCCCCCC(=O)OCCC1,8.08 µg/mL
8,C=CCON=C1CCCCCCCCCCC(=O)OCCC1,12.8 µg/mL
9,CCCCON=C1CCCCCCCCCCC(=O)OCCC1,13.4 µg/mL
10,CCCCCCCON=C1CCCCCCCCCCC(=O)OCCC1,9.68 µg/mL
11,CCCCCCCCCCCCCCCCON=C1CCCCCCCCCCC(=O)OCCC1,40.4 µg/mL
12,O=C1CCCCCCCCCCC(=NOCc2ccccc2)CCCO1,45.1 µg/mL
13,O=C1CCCCCCCCCCC(=NOCc2ccc(Cl)cc2)CCCO1,19.6 µg/mL
14,O=C1CCCCCCCCCCC(=NOCc2c(F)cccc2Cl)CCCO1,51.3 µg/mL
15,O=C1CCCCCCCCCC/C(=N\OCc2cccnc2)CCN1,52.5 µg/mL
16,CCO/N=C1\CCCCCCCCCCC(=O)NCCC1,22.7 µg/mL
17,CCCO/N=C1/CCCCCCCCCCC(=O)NCCC1,13.1 µg/mL
18,C=CCO/N=C1/CCCCCCCCCCC(=O)NCCC1,45.6 µg/mL
19,C=CCO/N=C1\CCCCCCCCCCC(=O)NCCC1,15.9 µg/mL
20,CCCCO/N=C1/CCCCCCCCCCC(=O)NCCC1,3.97 µg/mL

row,SMILES,EC50
1,CCCCO/N=C1\CCCCCCCCCCC(=O)NCCC1,2.34 µg/mL
2,CCCCCCCO/N=C1/CCCCCCCCCCC(=O)NCCC1,19.2 µg/mL
3,CCCCCCCO/N=C1\CCCCCCCCCCC(=O)NCCC1,27.9 µg/mL
4,CCCCCCCCCCCCCCCCO/N=C1/CCCCCCCCCCC(=O)NCCC1,47.8 µg/mL
5,CCCCCCCCCCCCCCCCO/N=C1\CCCCCCCCCCC(=O)NCCC1,51.5 µg/mL
6,O=C1CCCCCCCCCC/C(=N/OCc2ccccc2)CCCN1,5.84 µg/mL
7,O=C1CCCCCCCCCC/C(=N\OCc2ccccc2)CCCN1,8.28 µg/mL
8,O=C1CCCCCCCCCC/C(=N\OCc2ccccc2)CCN1,7.24 µg/mL
9,Cc1ccc(CO/N=C2/CCCCCCCCCCC(=O)NCC2)cc1,111 µg/mL
10,Cc1ccc(CO/N=C2\CCCCCCCCCCC(=O)NCC2)cc1,50.5 µg/mL
11,O=C1CCCCCCCCCC/C(=N/OCc2ccc(F)cc2)CCN1,74.9 µg/mL
12,O=C1CCCCCCCCCC/C(=N\OCc2ccc(F)cc2)CCN1,12.1 µg/mL
13,O=C1CCCCCCCCCC/C(=N/OCc2ccc(Cl)cc2)CCN1,97.2 µg/mL
14,O=C1CCCCCCCCCC/C(=N\OCc2ccc(Cl)cc2)CCN1,84.8 µg/mL
15,O=C1CCCCCCCCCC/C(=N/OCc2ccc([N+](=O)[O-])cc2)CCN1,49.3 µg/mL
16,O=C1CCCCCCCCCC/C(=N\OCc2ccc([N+](=O)[O-])cc2)CCN1,166 µg/mL
17,O=C1CCCCCCCCCC/C(=N/OCc2c(F)cccc2Cl)CCN1,1730 µg/mL
18,O=C1CCCCCCCCCC/C(=N\OCc2c(F)cccc2Cl)CCN1,43 µg/mL
19,O=C1CCCCCCCCCC/C(=N/OCc2ccc(Cl)cc2Cl)CCN1,100 µg/mL
20,O=C1CCCCCCCCCC/C(=N\OCc2ccc(Cl)cc2Cl)CCN1,106 µg/mL

row,SMILES,EC50
1,O=C1CCCCCCCCCC/C(=N/OCc2cccnc2)CCN1,56.4 µg/mL
2,CCO/N=C1\CCCCCCCCCCC(=O)NCC1,25.8 µg/mL
3,CCCO/N=C1\CCCCCCCCCCC(=O)NCC1,9.11 µg/mL
4,C=CCO/N=C1/CCCCCCCCCCC(=O)NCC1,44 µg/mL
5,C=CCO/N=C1\CCCCCCCCCCC(=O)NCC1,21.8 µg/mL
6,CCCCO/N=C1/CCCCCCCCCCC(=O)NCC1,55.1 µg/mL
7,CCCCO/N=C1\CCCCCCCCCCC(=O)NCC1,7.21 µg/mL
8,CC(C)CO/N=C1/CCCCCCCCCCC(=O)NCC1,48.4 µg/mL
9,CC(C)CO/N=C1\CCCCCCCCCCC(=O)NCC1,30.4 µg/mL
10,CCCCCCCO/N=C1/CCCCCCCCCCC(=O)NCC1,209 µg/mL
11,CCCCCCCO/N=C1\CCCCCCCCCCC(=O)NCC1,50.3 µg/mL
12,CCCCCCCCCCCCCCO/N=C1/CCCCCCCCCCC(=O)NCC1,101 µg/mL
13,CCCCCCCCCCCCCCO/N=C1\CCCCCCCCCCC(=O)NCC1,69.1 µg/mL
14,CCCCCCCCCCCCCCCCO/N=C1/CCCCCCCCCCC(=O)NCC1,135 µg/mL
15,CCCCCCCCCCCCCCCCO/N=C1\CCCCCCCCCCC(=O)NCC1,127 µg/mL
16,O=C1CCCCCCCCCC/C(=N/OCc2ccccc2)CCN1,18.1 µg/mL
17,CO/N=C1/CCCCCCCCCCC(=O)NCC1,51.3 µg/mL
18,CO/N=C1\CCCCCCCCCCC(=O)NCC1,55.8 µg/mL
19,COC(=O)Nc1nc2ccccc2[nH]1 [CARBENDAZIM],1.54 µg/mL

# System: Phytophthora capsici
# Test: Fungicidal activity against Phytophthora capsici assessed as growth inhibition
# Assay type: functional, organism-based
row,SMILES,EC50
1,CCCON=C1CCCCCCCCCCC(=O)NCCC1,57.8 µg/mL

# System: Botryosphaeria berengeriana
# Test: Fungicidal activity against Botryosphaeria berengeriana Nose (apple ring spot fungi) assessed as growth inhibition
# Assay type: functional, organism-based
row,SMILES,EC50
1,CCCON=C1CCCCCCCCCCC(=O)NCCC1,13.8 µg/mL

# System: Verticillium albo-atrum
# Test: Fungicidal activity against Vercicillium albo-atrum assessed as growth inhibition
# Assay type: functional, organism-based
row,SMILES,EC50
1,CCCON=C1CCCCCCCCCCC(=O)NCCC1,19.3 µg/mL

# System: Phyllosticta
# Test: Fungicidal activity against Phyllospicpa physaleos Sacc (tomato southern blight fungi) assessed as growth inhibition
# Assay type: functional, organism-based
row,SMILES,EC50
1,CCCON=C1CCCCCCCCCCC(=O)NCCC1,1.9 µg/mL

# System: Colletotrichum lagenaria
# Test: Fungicidal activity against Colletotrichum lagenaria assessed as growth inhibition
# Assay type: functional, organism-based
row,SMILES,EC50
1,CCCON=C1CCCCCCCCCCC(=O)NCCC1,23.9 µg/mL

# System: Alternaria kikuchiana
# Test: Fungicidal activity against Alternaria kikuchiana (pear black spot fungi) assessed as growth inhibition
# Assay type: functional, organism-based
row,SMILES,EC50
1,CCCON=C1CCCCCCCCCCC(=O)NCCC1,1.2 µg/mL

# System: Pythium aphanidermatum
# Test: Fungicidal activity against Pythium aphanidermatum assessed as growth inhibition
# Assay type: functional, organism-based
row,SMILES,EC50
1,CCCON=C1CCCCCCCCCCC(=O)NCCC1,33.3 µg/mL

# System: Alternaria solani
# Test: Fungicidal activity against Alternaria solani assessed as growth inhibition
# Assay type: functional, organism-based
row,SMILES,EC50
1,CCCON=C1CCCCCCCCCCC(=O)NCCC1,44.2 µg/mL

# System: Fusarium oxysporum f. sp. vasinfectum
# Test: Fungicidal activity against cotton Fusarium oxysporum f. sp. vasinfectum (fusarium wilt fungi) assessed as growth inhibition
# Assay type: functional, organism-based
row,SMILES,EC50
1,CCCON=C1CCCCCCCCCCC(=O)NCCC1,29 µg/mL
